The nature of series [1]: Kinetic solubility of the compound at pH 6.5 by nephelometric analysis. Format: physicochemical. To be noted: buffer, read-out: Kinetic_solubility.
The subject of series [2] is Trypanosoma cruzi. Kind of series: Antitrypanosomal activity against trypomastigotes of Trypanosoma cruzi Tulahuen infected in Swiss mouse model of chagas disease assessed as decrease in parasite level in blood at 2 mg/kg, po administered 8 days after post infection qd for 5 days. Details: scale not given: the % may be the effect or the level left.
Series [3] can be described thus: Plasma concentration in Swiss mouse at 50 mg/kg, po after 8 hrs. Also noted: dose 50 mg/kg, route oral. Format: ADME, organism-based. The method in brief:
(§1)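 Nonfasted male Swiss outbred mice (23.8–39.9 g), fed throughout. Dosed by oral gavage as solution or suspension in aqueous vehicle. Plasma assayed by LC-MS against blank-plasma standards after acetonitrile precipitation; LLOQ 0.001–0.015 μM.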

The nature of series [4]: Plasma concentration in Swiss mouse at 50 mg/kg, po after 24 hrs. The format is ADME, organism-based. Also noted: dose 50 mg/kg, route oral. The method in brief:
as §1

Series [5] concerns Trypanosoma cruzi. Briefly: Antitrypanosomal activity against trypomastigotes of Trypanosoma cruzi Tulahuen infected in Swiss mouse model of chagas disease assessed as increase of host survival at 2 mg/kg, po administered 8 days after post infection qd for 5 days. The format is functional, organism-based. Also noted: dose 2 mg/kg. In a few lines: (§2)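 Female outbred Swiss mice, about 8 weeks old, infected ip with Tulahuén parasites; five mice per group. Daily dosing starts day 8 post-infection. Oral doses given by gavage in HPMC vehicle (0.5% HPMC, 0.4% Tween 80, 0.5% benzyl alcohol); ip doses in PBS with 0.4% Tween 80 and 10% PEG400. Tail-prick blood taken days 8, 9, 12, 14, 16, 19 and 27 post-infection, red cells lysed, and live trypomastigotes counted by hemocytometer. % efficacy = (vehicle mean − treated mean)/vehicle mean × 100. Survival recorded as surviving/infected-and-treated.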

In series [6] the test system is Trypanosoma cruzi. Kind of series: Antitrypanosomal activity against trypomastigotes of Trypanosoma cruzi Tulahuen infected in Swiss mouse model of chagas disease assessed as decrease in parasite level in blood at 50 mg/kg, po administered 8 days after post infection qd for 5 days. The format is functional. Also noted: scale not given: the % may be the effect or the level left. The method in brief:
as §2

Series [7] relates to Trypanosoma cruzi. Briefly: Antitrypanosomal activity against trypomastigotes of Trypanosoma cruzi Tulahuen infected in Swiss mouse model of chagas disease assessed as decrease in parasite level in blood at 20 mg/kg, po administered 8 day after post infection qd for 20 days. Format: functional. Details: scale not given: the % may be the effect or the level left. The method in brief: as §2

Series [8] is described as follows: Plasma concentration in Swiss mouse at 20 mg/kg, po after 1 hr. The format is ADME, organism-based. Details: dose 20 mg/kg, route oral. The method in brief: as §1
The nature of series [9]: Plasma concentration in Swiss mouse at 50 mg/kg, po after 1 hr. Also noted: dose 50 mg/kg, route oral. Format: ADME, organism-based. In a few lines: as §1
Series [10] concerns Trypanosoma cruzi. Kind of series: Antitrypanosomal activity against trypomastigotes of Trypanosoma cruzi Tulahuen infected in Swiss mouse model of chagas disease assessed as decrease in parasite level in blood at 10 mg/kg, ip administered 8 days after post infection qd for 5 days. Format: functional. Details: scale not given: the % may be the effect or the level left. The note with it: route intraperitoneal. In a few lines: as §2

The test system of series [11] is Trypanosoma cruzi. Kind of series: Antitrypanosomal activity against trypomastigotes of Trypanosoma cruzi Tulahuen infected in Swiss mouse model of chagas disease assessed as level of parasite in blood at 20 mg/kg, po qd for 20 days measured after 30 day. The format is functional, organism-based. Details: dose 20 mg/kg. In a few lines:
(§3)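 Female Swiss mice infected ip with Tulahuén parasites; oral gavage dosing in HPMC vehicle, daily from day 8 post-infection. Dosing is followed by 10 days without compound. If blood is then parasite-free, mice receive cyclophosphamide ip 50 mg/kg/day, up to three cycles (4 days on, 3 rest). Parasitemia counted in tail-prick blood by hemocytometer.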

The target of series [12] is T1, CYP3A4/5 (Homo sapiens, UniProt P08684+P20815). Briefly: Inhibition of […] in human liver microsomes at 20 uM. Format: ADME, Microsome. On the technique in general: Liver microsomes are vesicles of endoplasmic reticulum, rich in cytochrome P450 enzymes.
Series [13] in a line: Plasma concentration in Swiss mouse at 20 mg/kg, po after 8 hrs. Format: ADME, organism-based. Details: dose 20 mg/kg, route oral. In a few lines:
as §1

The test system of series [14] is Trypanosoma cruzi. Kind of series: Antitrypanosomal activity against trypomastigotes of Trypanosoma cruzi Tulahuen infected in Swiss mouse model of chagas disease assessed as increase of host survival at 10 mg/kg, po administered 8 days after post infection qd for 5 days. Format: functional, organism-based. Also noted: dose 10 mg/kg. The method in brief:
as §2

Series [15] concerns Trypanosoma cruzi. Kind of series: Antitrypanosomal activity against trypomastigotes of Trypanosoma cruzi Tulahuen infected immunosuppressed Swiss mouse assessed as level of parasite in blood at 20 mg/kg, po administered after 2 cycles of immunosuppression qd for 10 days. Format: functional, organism-based. Also noted: dose 20 mg/kg. The method in brief:
as §3

Series [16] deals with Trypanosoma cruzi. Kind of series: Antitrypanosomal activity against trypomastigotes of Trypanosoma cruzi Tulahuen expressing the beta- galactosidase gene infected rat L6 cells after 96 hrs. The format is functional, organism-based. The note with it: L6, 96 h. The method in brief: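 Tulahuén trypomastigotes expressing β-galactosidase, maintained by serial passage in L6 cells. L6 cells seeded and left 24 h at 37 °C, 5% CO2, then infected at MOI 3 for 48 h. Compound exposure 96 h, benznidazole control. CPRG with 0.3% Nonidet P-40 added, absorbance at 530 nm after 4−6 h. IC50 taken from % inhibition curve; mean of at least two assays.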

Series [17] is described as follows: Apparent volume of distribution at steady state in Sprague-Dawley rat at 4.8 mg/kg, iv. Format: ADME, organism-based. Also noted: dose 4.8 mg/kg, route intravenous. The note with it: in vivo, read-out: Vdss(app). In a few lines:
(§4)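 Overnight-fasted male Sprague–Dawley rats (272–320 g), n = 2 per route. IV dose given as a 10 min jugular infusion in aqueous solution; oral dose by gavage as aqueous suspension. Arterial blood taken via carotid cannula up to 24 h. Plasma measured by LC-MS after acetonitrile precipitation. Noncompartmental analysis. Blood clearance = plasma clearance divided by in vitro blood/plasma ratio. Bioavailability from mean dose-normalised AUC0–inf, oral versus IV.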

The nature of series [18]: Elimination half life in Sprague-Dawley rat at 4.8 mg/kg, iv. Details: dose 4.8 mg/kg, route intravenous. Format: ADME, organism-based. The note with it: in vivo, read-out: beta t1/2 (converted). In a few lines:
as §4

Series [19] is described as follows: Oral bioavailability in Sprague-Dawley rat at 15.7 mg/kg. To be noted: in vivo. Format: ADME, organism-based. In a few lines: as §4
Series [20] addresses T1, CYP3A4/5. Kind of series: Inhibition of CYP3A4/5 in human liver microsomes. The format is ADME, Microsome.
A short description of series [21]: Blood Clearance in Sprague-Dawley rat at 4.8 mg/kg, iv. To be noted: whole blood. The format is ADME, organism-based. Also noted: dose 4.8 mg/kg, route intravenous. The method in brief:
as §4

The test system of series [22] is Trypanosoma cruzi. Kind of series: Antitrypanosomal activity against trypomastigotes of Trypanosoma cruzi Tulahuen infected in Swiss mouse model of chagas disease assessed as increase of host survival at 100 mg/kg, ip administered 8 days after post infection qd for 5 days. Details: dose 100 mg/kg. The format is functional, organism-based. In a few lines: as §2

Series [23] deals with Trypanosoma cruzi. Kind of series: Antitrypanosomal activity against trypomastigotes of Trypanosoma cruzi Tulahuen infected in Swiss mouse model of chagas disease assessed as decrease in parasite level in blood at 100 mg/kg, ip administered 8 days after post infection qd for 5 days. Format: functional. Also noted: scale not given: the % may be the effect or the level left. The note with it: route intraperitoneal. In a few lines:
as §2

Structures are written as SMILES. pIC50: −log10 of the molar value. ≈ marks a conversion by molar mass, not a printed value. Calls of active or inactive are those of the source. The calls are words filed in the database; no cut-off is given here.

Experimental findings from ChEMBL document CHEMBL2057177, “Analogues of fenarimol are potent inhibitors of Trypanosoma cruzi and are efficacious in a murine model of Chagas disease” (J Med Chem, 2012) are described below.

For the compound `CC[C@@H]([C@H](C)O)n1ncn(-c2ccc(N3CCN(c4ccc(OC[C@@H]5CO[C@@](Cn6cncn6)(c6ccc(F)cc6F)C5)cc4)CC3)cc2)c1=O` [POSACONAZOLE], the solubility kinetic in series [1] was found to be 3.1 µg/mL (≈ 4.42 µM). Further, the Activity in the series on Trypanosoma cruzi [2] was 100%; in the series on Trypanosoma cruzi [6] it was 100%; in the series with Trypanosoma cruzi [7], >99%; in the series on Trypanosoma cruzi [10] it was 100%. Also, the concentration at 8 h came out at 11.1 µM in [3] and 13.6 µM in series [13]. The same compound displayed a concentration at 24 h in series [4] of 3.8 µM. In addition, the result with Trypanosoma cruzi [5], in the series with Trypanosoma cruzi [11] and with Trypanosoma cruzi [14] was Active. For the same compound, the concentration at 1 h in series [8] was determined as 6.3 µM; in series [9], 6.4 µM. Further, the inhibition (usually the percentage by which the read-out fell short of the control) at 20 µM on CYP3A4/5 [12] was 98%. Besides, in the series on Trypanosoma cruzi [15], the outcome was inactive.

On to `CC(C)Oc1ncc(C(O)(c2cccnc2)c2ccc(Cl)cc2F)cn1` (racemic), for which, in [1], the solubility kinetic came out at 12.5 µg/mL (≈ 33.4 µM). Moreover, the negative-log IC50 (pIC50) – broadly, −log10 of the IC50, conventionally taken in molar units – in the series with Trypanosoma cruzi [16] was 8.10; on CYP3A4/5 [20], 5.36. The Vd in series [17] came out at 9.1 L/kg. For the same compound, in [18], the half-life is 11.3 h. Besides, the bioavailability (in general, dose-corrected exposure relative to a reference, in per cent) in [19] turned out to be 7.4%. Moreover, the clearance (commonly the volume of plasma or blood freed of the substance per unit of time) in series [21] was 73.9 mL/min/kg.

As for `OC(c1ccc(Cl)cc1)(c1cncnc1)c1ccccc1Cl` (stereo not drawn) [FENARIMOL], the negative-log IC50 (pIC50) in the series on Trypanosoma cruzi [16] is 6.46. In addition, in [8], the concentration at 1 h is 2.1 µM. The outcome in the series on Trypanosoma cruzi [22] was Active. The Activity in the series on Trypanosoma cruzi [23] was 80%. Besides, the inhibition at 20 µM against CYP3A4/5 [12] was determined as 66%. The same compound gave a concentration at 8 h in [13] of 0.08 µM.
